# From PubChem
# M1 ag – M1 muscarinic receptor agonism; CHO-M1 cells, Fluo-4 calcium fluorescence, agonist mode; stronger effect = higher value; B-score at 10 µM; hit rate 3% among 64,000;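 active = fluorescence rise, raw or as B-score row- and column-corrected plate score, outside the 99.7% band of its plate's samples, either direction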
# S1P3 agonist – agonists of human S1P3 receptor; AID 373; Q99500; hit rate 0.1% among 60,000; S1P3 NFAT-BLA reporter cells, agonism, FRET ratio; relative to 1 µM S1P, basal subtracted; activation, % at 4.5 µM;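 active = activation above the screen-wide mean plus 3 SD, cut at about 4.5% in these data, passing the limit was not always enough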
#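 Measure – % activation relative to 1 µM S1P (100%), per plate · System – stable CHO line with human S1P3, Gα16, NFAT-BLA reporter · Timing – cells plated overnight, compound 4 h 37 °C, substrate 2 h RT · Technique – fluorescent BLA substrate, ex 405 nm, em 460/535 nm ratio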
# D1 allo mod – allosterically modulates the human D1 dopamine receptor; P21728; HEK293 D1, CRE-luciferase, dopamine EC30 potentiation; actives deviate in either direction; B-score at 10 µM; hit rate 5.9% among 58,000;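 active = luminescence count or its row- and column-corrected plate score outside the 99.7% band of the plate's sample wells, on either side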
# M1 antagonist – M1 muscarinic receptor (rat) antagonism; P08482; CHO-M1 cells, Fluo-4 calcium, ACh EC80 antagonist mode; stronger effect = lower value; B-score at 10 µM; hit rate 3.4% among 64,000; AID 628;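 active = calcium fluorescence response, raw or row-and-column corrected B-score, differing from the plate sample mean either way at a set confidence level, mostly lower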
# Target sequence (P08482 whole entry, looked up): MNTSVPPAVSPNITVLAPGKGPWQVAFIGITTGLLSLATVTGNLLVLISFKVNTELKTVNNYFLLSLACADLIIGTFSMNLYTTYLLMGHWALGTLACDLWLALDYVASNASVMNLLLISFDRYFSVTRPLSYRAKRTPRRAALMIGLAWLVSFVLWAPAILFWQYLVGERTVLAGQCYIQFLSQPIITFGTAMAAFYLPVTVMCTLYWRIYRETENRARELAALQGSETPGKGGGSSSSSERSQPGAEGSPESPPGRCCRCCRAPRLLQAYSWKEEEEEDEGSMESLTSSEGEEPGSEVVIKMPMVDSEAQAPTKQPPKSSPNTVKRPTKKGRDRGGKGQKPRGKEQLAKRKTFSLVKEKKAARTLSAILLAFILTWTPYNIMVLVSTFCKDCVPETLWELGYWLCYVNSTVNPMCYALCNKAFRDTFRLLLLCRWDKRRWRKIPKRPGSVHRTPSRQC
# S1P1 ag pot – agonists and agonism potentiators of human S1P1 receptor. P21453. S1P1 CRE-bla cells, forskolin, beta-lactamase FRET, potentiator mode; S1P1 agonist co-added at EC20, 2 nM; 100% = saturating reference agonist, 0% = basal. activation, % at 9.5 µM. hit rate 0.57% among 56,000. AID 449;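 active = activation above a cutoff set at the mean activation of all tested compounds plus 3 SD, cut at about 54% in these data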;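 also: forskolin at 4 µM as EC80 and the EC20 agonist is SEW2871; 100% = SEW2871 at its EC100 plus forskolin at EC80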
# M1 ag confirm – confirmation of rat M1 muscarinic receptor agonists; shares compounds with M1 ag; CHO-M1 cells, Fluo-4 calcium fluorescence, agonist mode; actives lie on both sides; fluorescence change (max-min) at 10 µM; hit rate 19% among 1,700; AID 1488;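 active = fluorescence change differs from the solvent-only DMSO control mean at a set confidence level in both duplicate runs; inconclusive = differs from solvent-only control mean in just one of two runs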;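 also: an EC20 dose of acetylcholine follows compound addition during the same imaging run; raw fluorescence intensity difference in instrument units with no normalization to controls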
# M4 ag counter – activates rat M4 receptor in counter-screen for M1 agonists; fluorescence change (max-min) at 10 µM; shares compounds with M1 ag; hit rate 9% among 1,700; CHO M4/Gqi5 cells, Fluo-4 calcium fluorescence, agonist mode; actives lie on both sides;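 active = fluorescence change differing from the plate's solvent-only control wells at 99.7% confidence in both duplicates, whether higher or lower; inconclusive = differs from solvent controls in only one of two duplicates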
# Starred values were filed as active, the others as inactive; ? = inconclusive; . = no result given. Sampled rows, rich in hits. Any-hit rate of the full collection: about 11%.
SMILES,M1 ag,S1P3 agonist,D1 allo mod,M1 antagonist,S1P1 ag pot,M1 ag confirm,M4 ag counter
COC(=O)CN(c1ccccc1F)S(=O)(=O)c1ccccc1,-0.17,0,-0.19,0.021,-6,.,.
Cc1cc(-n2c(C)cc(C(=O)COc3ccc4ccc(=O)oc4c3)c2C)no1,6.2*,-1,-1,-0.25,16,?,-40
COc1cccc(-c2nn(C)c3sc(C(=O)NCc4ccco4)cc23)c1,0.034,0,0.7,-1.1,-41,.,.
CCC1CCCCN1S(=O)(=O)c1ccc(S(=O)(=O)N(Cc2cccs2)C2CC2)cc1 (stereo not given),9.7*,0,0.032,-1.9*,26,-31*,-72*
O=C(CSc1nnnn1C1CCCCC1)NCCc1ccccc1,-0.38,0,0.0095,0.24,11,.,.
Cc1ccc(C)c(N2CCN(Cc3nnnn3C3CCCCC3)CC2)c1,10*,-1,-0.016,0.0041,-10,-6.4,-24
CC1CCCN(C/C(O)=C(\C#N)c2nc3ccccc3[nH]2)C1 (stereo not given),5.4*,-1,0.04,-4.2*,-41,?,-28
CCCCNC(=O)CC1Nc2ccccc2NC1=O (stereo not given),7.9*,-1,-0.56,-0.48,13,30,?
C=CCc1ccccc1OCC(O)CN1CCN(C(=O)OCC)CC1 (stereo not given),28*,0,-2.7,-1.3,-17,172*,-44
O=C(NCCC1=CCCCC1)C1CCCN(c2nc3ccccc3o2)C1 (stereo not given),6.8*,0,-0.86,-0.27,25,?,?
O=C(Nc1nc(-c2ccccc2)cs1)C1CCCN(S(=O)(=O)c2ccccc2)C1 (stereo not given),4.5*,0,0.47,-0.91,31,?,-34
Cc1cccc(Nc2nc(N)nc(CN3CCN(c4ccccc4)CC3)n2)c1,-0.66,0,-0.049,0.0038,8,.,.
N#Cc1ccc(NC(=O)Nc2ccc(Cl)cc2)cc1,3.1*,0,-2.6,-0.34,129*,29,13
CC12CC(NC(=O)N1c1cccc(C(=O)NCc3ccc4c(c3)OCO4)c1)c1cc(Cl)ccc1O2 (stereo not given),2.2*,.,-0.041,-0.72,.,?,-50
CC1CCN(C(=O)CSc2nnc(CSc3ncccn3)n2C)CC1,1.6,-1,0.37,-0.018,-3,.,.
O=C1CCCN1CCCNc1ncnc2c1cnn2-c1ccc(Cl)cc1,3.1*,-1,-1.9,0.3,-22,13,-28
CC1(c2ccc3noc(-c4ccccc4)c3c2)OCCO1,-0.02,0,3,0.27,-16,.,.
O=C1c2ccccc2N2C(=O)c3ccccc3C2N1Cc1ccco1 (stereo not given),5.3*,.,1.6,-0.78,.,0.65,-28
O=C(CSc1nnc(C2COc3ccccc3O2)o1)N1CCCc2ccccc21 (stereo not given),2.5*,0,0.22,-1.2,12,?,-26
Cc1ccc(C)c(N2CCN(C(=O)COc3cc(=O)n(C)c4ccccc34)CC2)c1,5.5*,-2,-0.031,0.46,-16,-8.6,-37
COC(=O)c1c(=O)n(O)c2ccc(OC)cc2[n+]1[O-],19*,-2,-0.018,-0.65,4,117*,96*
CCOc1ccccc1NC(=O)N1CCCC1C(=O)Nc1ccc(NC(C)=O)cc1 (stereo not given),0.94,-1,-0.29,0.015,-12,.,.
Cc1cc(NC(=O)CSc2cn(CCNC(=O)c3ccc(F)cc3)c3ccccc23)no1,4.2*,-1,0.55,-0.44,-1,-12,-15
Cc1ccc(S(=O)(=O)C(C#N)c2nc3ccccc3nc2N2CCCC2)cc1 (stereo not given),5,0,0.58,0.046,37,.,.
O=C(CN(Cc1cccs1)C(=O)CN1C(=O)COc2ccccc21)NCc1ccco1,0.29,0,0.015,1.1,-12,.,.
SMILES,M1 ag,S1P3 agonist,D1 allo mod,M1 antagonist,S1P1 ag pot,M1 ag confirm,M4 ag counter
O=C(Cc1coc(-c2ccc(F)cc2)n1)Nc1ccccc1,0.71,1,-0.22,-0.59,-4,.,.
Cc1ccc(NC(=O)CN(C)c2ccc(S(=O)(=O)N3CCN(C)CC3)cn2)cc1,0.93,-1,-2,0.49,-10,.,.
CC(=O)Nc1cccc(NC(=O)c2oc3ccccc3c2C)c1,2.3*,0,-1.3,-0.29,-2,-16,-15
O=C(CNC(=O)c1ccco1)OC(C(=O)c1ccccc1)c1ccccc1 (stereo not given),6.7*,-1,.,0.023,-8,-9.8,?
CN(C)c1nc(N)nc(N(c2ccccc2)c2ccccc2)n1,-1.2,-1,0.19,0.58,-6,.,.
CC(=O)Nc1cccc(NC(=O)c2cc3ccccc3o2)c1,3.9,0,.,-0.27,-4,.,.
COCCCNC(=O)c1ccc(CS(=O)(=O)c2ccc(OC)cc2)o1,0.28,-1,0.14,-0.19,-9,.,.
COc1ccc(NC(=O)CSc2nnc(Cc3cccn3C)n2CCc2ccccc2)cc1OC,0.82,5,-1.1,0.54,-34,.,.
CCOC(=O)C1(CCSC)NC(c2ccco2)C2C(=O)N(C)C(=O)C21 (stereo not given),0.48,-1,-0.19,0.24,1,.,.
O=c1c2ccccc2nc(SCc2nc(-c3ccccc3)no2)n1-c1ccc(F)cc1,-1.8,-2,-0.39,-0.42,3,.,.
CC(=O)N1CCc2cc(S(=O)(=O)Nc3cccc(C(F)(F)F)c3)ccc21,5.1*,.,-1.3,-0.98,.,-11,-34
O=C1c2cccc3c(N4CCCCC4)ccc(c23)C(=O)N1c1ccccn1,78*,-1,-0.57,-1.5,28,775*,819*
O=C(Nc1nc(-c2cc3ccccc3oc2=O)cs1)c1ccco1,1.6*,-2,.,-0.0027,3,2.6,-33
CCCc1ccc(Oc2c(-c3ccc(O)c(C)c3O)n[nH]c2C)cc1,-1,-2,0.23,0.12,50,.,.
COc1ccc(S(=O)(=O)Cc2ccc(C(=O)N3CCN(c4ccc(Cl)cc4)CC3)o2)cc1,2.3*,-1,-0.83,-0.46,69,-4.3,-10
CN(C)S(=O)(=O)c1ccc(/C(O)=C2/C(=O)C(=O)N(CCN3CCCCC3)C2c2cccnc2)cc1 (stereo not given),0.047,-2,-0.035,-0.44,-12,.,.
NC(=O)c1oc2ccc(Cl)cc2c1NC(=O)CN1CCOCC1,-0.011,-2,0.058,1.2,2,.,.
COc1ccc2cc(C(=O)NCc3ccco3)c(=Nc3ccc(C(=O)O)cc3)oc2c1,2.7*,-1,1.8,-0.02,-11,?,-68
O=C(c1cc2ccccc2oc1=O)N(Cc1ccc2c(c1)OCO2)Cc1ccco1,5*,-1,.,-1.9,-2,-13,?
COC(=O)c1cc(C(=O)OC)cc(N2C(=O)CN=C2Nc2nc(C)cc(C)n2)c1,-0.17,-1,0.22,-0.59,-14,.,.
